The source of these data is the RNAGym collection of RNA variant scans (doi:10.1126/science.aae0568).

Variants at the floor of the assay were thinned out.

First the molecules themselves.
B1: tRNA (parent)
chain: GUUCCGUUGGCGUAAUGGUAACGCGUCUCCCUCCUAAGGAGAAGACUGCGGGUUCGAGUCCCGUACGGAACG

The variants in this data set derive from B1. In words: yeast fitness relative to wild type (ratio to wild type); higher = fitter; tRNA-Arg(CCU), competitive growth, 37 C, YPD. An outline of the steps: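 Genotype frequency changes were the basis for Darwinian fitness relative to wild type. The frequencies came from 100-nucleotide paired-end sequencing of gene amplicons from the start population and each end population of pooled yeast strains with tRNA-Arg(CCU) gene variants at the native locus. Competition ran in YPD at 37°C for 24 hours in six replicates, genotypes needed ≥ 100 starting reads, and estimates < 0.5 were set to 0.5.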
As for U26C U35A C62U, the yeast fitness turned out to be 0.523.
The same measure for C27A C31U A43G C61U A65C: 0.501.
On to U26C U35C U64G A65G C66G, for which the yeast fitness is no more than 0.5.
As for C27G A36G G52C, the yeast fitness is no more than 0.5.
In the case of C27G A43C A57U, the yeast fitness worked out at 0.599.
The value for U26C C49A G67A was no more than 0.5; that for U26C C31A A42U was 0.9; that for U26C C29U C61U was no more than 0.5.
The value for U26G A42G A43C C46G was 0.677; that for U26G G48A C61U was 0.94; that for U26G A36U was 0.714.
Take U26G C49U: the yeast fitness was 0.974.
The value for U26G G63A was 0.919.
The same measure for U26C C61G: 0.591.
As for U26C C27G C60G C62U, the yeast fitness turned out to be 0.624.
As for C27A A45G G48C, the yeast fitness was no more than 0.5.
The same measure for U26C A40G C49U: 0.502; for C27A A36G: 0.761; for U26G U59C: 0.936.
The same measure for C27A C30G G41C: no more than 0.5; for C27A C34A: 0.68.
The same measure for C27A A37C C62G: no more than 0.5; for C27A U35A G48A U59C: 0.567; for U26C C33U U53A C66A: no more than 0.5.
Take C27G A57G: the yeast fitness stood at 0.608.
The value for C27G A57U was 0.591.
As for U26C C33U A40U, the yeast fitness is no more than 0.5.
The value for C27A A37G G39C C55U A65C was no more than 0.5; that for U26G C27G A57C C66U A69U was no more than 0.5; that for C27A A36G A43G C55U C60U was no more than 0.5.
The value for U26C U28C C46G C62G G67U was no more than 0.5; that for C27A C61A G67C was no more than 0.5; that for U26G A45G C46U U53G was 0.599.
The value for C27G A37C G39A A45C A65U was no more than 0.5; that for C27G A40C was 0.575.
Take U26C U32C U47A: the yeast fitness was no more than 0.5.
C27G A43C G63C: the yeast fitness was no more than 0.5.
The value for U26G G50C C66U was no more than 0.5.
The value for C27A C29A C49A was no more than 0.5; that for U26G U53A C55U C61A was no more than 0.5; that for U26G C31U G68C was 0.636.
The value for C27A C60G U64C was 0.779; that for C27A C61A was 0.67; that for C27A A70C was 0.787.
For C27A A70U, the yeast fitness was determined as 0.962.
The same measure for U26G U28A A45C: no more than 0.5.
The same measure for U26A G63C A69U: 0.527; for C27G A36G G67U: no more than 0.5.
The same measure for C27A A37C C55G: no more than 0.5; for C27A C30G G41C C61G C62U C66U A69U: no more than 0.5.
Consider C27A G58C U64G, for which the yeast fitness is no more than 0.5.
The same measure for U26G U47A: 0.811; for C27G A42U C55U A70C: no more than 0.5; for C27A G50C C62G C66U: 0.606.
In the case of U26C C33U G52C, the yeast fitness amounted to 0.609.
The value for C27A U35C U64A was no more than 0.5.
Take C27A A45U C60G G63A A65U C66U: the yeast fitness is no more than 0.5.
The same measure for C27A G58A: 0.849; for C27A G41C A43C C66U: 0.517; for U26G G68C: 0.596.
The value for U26G G68A was 0.824.
The value for U26G G51A A65G was 0.599.
Consider C27A G41C C66U, for which the yeast fitness was determined as 0.689.
The value for C27A A37C G68A was no more than 0.5.
The same measure for U26C C31A C66G: no more than 0.5; for C27A A42C C46U C62U: 0.563.
The same measure for C27G A70C: 0.786; for U26A U64G A65U A69C: no more than 0.5; for C27G A43C A65U G67U: no more than 0.5.
C27G A45G G48A C66U: the yeast fitness was no more than 0.5.
U26C U35G: the yeast fitness is 0.615.
Take U26C A36G A45G: the yeast fitness was no more than 0.5.
The value for C27A U53A was 0.639; that for C27A G41C A57U was 0.611.
The value for U26C U28C C29G C34A was no more than 0.5; that for U26A U53A A65G was no more than 0.5.
Take C27A C49A G56C A65G: the yeast fitness was no more than 0.5.
As to C27G A42G G68A, the yeast fitness is no more than 0.5.
Consider C27A A43C C66U, for which the yeast fitness was determined as 0.709.
Turning to C27A A36G A37G A70U, the yeast fitness is no more than 0.5.
The same measure for U26C A43U A70U: 0.707; for U26C G48C: 0.86.
The value for C27A C31G C60G was 0.537; that for C27G C30G A40G C49A was 0.571; that for C27G C29G C34U C55U C61G was 0.65.
For the variant U26C A45U G68C, the yeast fitness is no more than 0.5.
The value for U26G U47C G51A was 0.559; that for U26C C30U U47A was 0.749.
Regarding C27A A36G C61G C66U A69U, the yeast fitness was no more than 0.5.
The value for U26C G68A was 0.863; that for U26C G68U was 0.821.
On to U26C C30U, for which the yeast fitness amounted to 0.67.
The same measure for C27G A45U C49U: no more than 0.5.
The value for C27G A65G was 0.694.
As for C27G A65U, the yeast fitness came to 0.713.
The same measure for U26G C55G: 0.636; for C27A C29G C49G G51C U54C: no more than 0.5.
The value for U26G A69C was 0.948.
Turning to U26G G39C A45G A57C C61G, the yeast fitness turned out to be 0.592.
The value for U26C C30G G41A C60G C62U G68A was no more than 0.5.
For C27A U64A, the yeast fitness is 0.748.
With C27A U64G, the yeast fitness stood at 0.65.
The same measure for U26A U54A: 0.589; for U26C G41C: 0.947.
The same measure for U26C C46A U47G G50A A69C: no more than 0.5; for U26A G52U C55A: 0.616.
C27A A36G C61U: the yeast fitness is no more than 0.5.
The same measure for U26G C27G C33U G39C U47C C49U: no more than 0.5; for C27G A37G C66U: 0.538; for C27A C60U C61G A65G: 0.598.
The value for C27A A57G G63A was 0.551; that for C27A C31U A43U was 0.961; that for C27G A36G G68A was no more than 0.5.
The same measure for U26G A37C: 0.652; for C27A C61G G67A: no more than 0.5.
C27A A37C G44A U53G: the yeast fitness was no more than 0.5.
The same measure for C27A G39A A57G G68A: no more than 0.5; for C27A C34G A43U A57C: no more than 0.5.
In the case of C27A A45U, the yeast fitness was 0.839.
The value for C27A U28A G41A G48A A65G was no more than 0.5; that for U26C U28A A65U was 0.524; that for C27G C30G C49U C60U G63C was 0.678.
Turning to C27G A45C C55G G58C, the yeast fitness is no more than 0.5.
The same measure for C27A G39C: 0.616; for U26G C46G: 0.807; for U26G A42U: 0.795.
The value for C27A C62U was 0.815; that for C27G A36G A65G was no more than 0.5.
On to U26C C27U A57G, for which the yeast fitness was 0.725.
The same measure for C27G A37G G52U: no more than 0.5.
The value for C27G A43G A70G was no more than 0.5; that for U26G A40G was 0.778; that for U26C U32C A37G C66U A69C was no more than 0.5.
The same measure for C27A G41C: 1.18; for U26G C55G U59A U64G: no more than 0.5.
Regarding C27A A36G A57G, the yeast fitness was no more than 0.5.
The value for U26C U32C C33G A42C C49G G58C C62G was no more than 0.5; that for U26C U28A was 0.727.
The value for U26C U28C was 0.81; that for C27A U28G was 0.66.
The value for C27A U28A was 0.841.
C27A U28C C29G A70G: the yeast fitness was no more than 0.5.
In the case of C27A A42C G68C, the yeast fitness is no more than 0.5.
The same measure for U26G A45C: 0.795.
The value for C27G A42U C55U was no more than 0.5.
As for C27G A65U C66G, the yeast fitness is no more than 0.5.
The same measure for C27G A37G A69U: 0.537.
Regarding U26C A43U G63A, the yeast fitness was determined as 0.658.
The value for U26C C30G C34A C49G G50A U64A was no more than 0.5; that for U26A G58C A65G was 0.611.
For the variant C27A U35A, the yeast fitness stood at 0.662.
Regarding C27A U35C, the yeast fitness came out at 0.735.
The same measure for C27G A57U C62U: 0.62.
Consider U26G U35C G63A A70G, for which the yeast fitness is no more than 0.5.
The same measure for U26G C27U: 0.801; for U26G C27G U47A U54C C62U: no more than 0.5.
C27A G58C A69C: the yeast fitness was determined as 0.719.
The same measure for U26G G52A G68U: no more than 0.5; for C27G C29G C49U: no more than 0.5; for C27A C34U A42C U53G C66U: 0.536.
The same measure for U26G A45U G50A: 0.535; for U26C C49G C55U: no more than 0.5.
The value for C27A C31G A42C C61G was no more than 0.5; that for C27A C46U G67A was 0.699; that for U26C G63A was 0.916.
With U26A U35C G68A, the yeast fitness turned out to be 0.631.
The same measure for U26G A42C U47C: 0.816.
